Measurements collected from several papers.
Target: Dual specificity protein kinase CLK1 (CLK1, Homo sapiens, UniProt P49759)

Structure (SMILES)	observed	mode	technique	concentration	quantity	value
CN1CCN(C(=O)c2ccc(NC(=O)Nc3ccc(N(C)c4ccnc(Nc5ccc(CS(C)(=O)=O)cc5)n4)cc3)cc2)CC1	binding		competition with immobilised ligand	1 µM	remaining binding	84%
CCCCC(=O)Nc1ccc(-c2ccc3ncn(CCC)c(=O)c3c2)cn1	binding		competition with immobilised ligand	0.5 µM	remaining binding	79%
Cc1ccc(NC(=O)c2ccnc(C(F)(F)F)c2)cc1-c1cc(OCCO)nc(N2CCOCC2)c1	binding		competition with immobilised ligand	1 µM	remaining binding	92%
Cc1cc(O)c(-c2ccc([C@@H](C)CN(C)C)cc2)c2c1[nH]c(=O)c1sccc12	enzyme activity	inhibitor		0.1 µM	inhibition	-7.55%
C1=C/COCc2cc(ccc2OCCN2CCCC2)Nc2nccc(n2)-c2cccc(c2)COC/1	binding			0.1 µM	remaining binding	27%
C=CC(=O)N1CCC[C@@H](n2nc(-c3ccc(Oc4ccccc4)cc3)c3c(N)ncnc32)C1	enzyme activity	inhibitor		1 µM	inhibition	23%
C#Cc1cc(-c2cc(Nc3nc(N[C@@H](C)c4ccc(F)cn4)ncc3Cl)n[nH]2)ccc1C=O	enzyme activity	inhibitor		0.2 µM	inhibition	34.2%
COc1ccc2oc(-c3ccc4nc(N)oc4c3)c/c(=N\c3ccccc3NC(=O)CCN)c2c1	binding			1 µM	remaining binding	94%
C=CC(=O)N1CCC([C@@H]2CCNc3c(C(N)=O)c(-c4ccc(Oc5ccccc5)cc4)nn32)CC1	enzyme activity	inhibitor		1 µM	inhibition	19%
